# Data published in publication PMC9564113 (Peptide Science (Hoboken, N.j.), 2022).
# Where two headings read alike, the source gives them in different places. Ends that are not written are not given here.
# Experiments:
# [1] = test system: S. aureus USA300 membrane potential; test: Membrane depolarization; format: cell-based, Staphylococcus aureus; conditions: DiBAC4(3) 500 nM; YZ105 8 μM, nafcillin 4 μM, linezolid 32 μM; Triton X‐100 positive control
# Method in brief: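 USA300 was grown in TSB to exponential phase, washed twice with PBS, and resuspended in PBS with 25 mM glucose (15 min, 37 °C). DiBAC4(3) was added to 500 nM. Baseline fluorescence (ex 485/em 520 nm) was read for 20 min. Test compound was then added and reading continued for 40 min, with Triton X-100 as positive control.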
# [2] = test system: Staphylococcus aureus USA300 LAC; test: Broth microdilution MIC, S. aureus USA300 LAC; format: cell-based; conditions: for MIC: Staphylococcus aureus; for MIC, S. aureus clinical strain USA300: Table 5, broth microdilution; for Antibacterial minimal inhibitory concentration, Staphylococcus aureus USA300 LAC: broth microdilution, 37 °C, 18–20 h, read at 630 nm
# Method in brief: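 Broth microdilution was run in tryptic soy broth. Log-phase USA300 LAC (OD600 ≈ 0.5) was diluted to 0.001 OD over serially diluted test compound, incubated 18–20 h at 37 °C and read at 630 nm. For medium effects the broth was adjusted to pH 5.5, 6.8, 7.4 or 8.0, brought to 100 mM NaCl, or supplemented with 1, 5 or 10% human serum.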
# S. aureus USA300 = test: Killing kinetics of exponential bacteria; format: cell-based, Staphylococcus aureus; conditions: 4 × MIC (YZ105 4 uM, nafcillin 2 μM, linezolid 16 μM), 2 h, exponential phase bacteria, colony counting
# [3] = test system: S. aureus USA300 membranes; test: Membrane permeabilization; format: cell-based, Staphylococcus aureus; conditions: in PBS, 4 × MIC (YZ103 16 μM, YZ105 4 μM, nafcillin 2 μM, linezolid 16 μM, LL‐37 16 μM), 20 μM propidium iodide, 37 °C
# [4] = test system: S. aureus USA300 LAC biofilms; test: Effect on 24 h preformed biofilms; format: cell-based, Staphylococcus aureus
# Method in brief: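 Biofilms were formed for 24 h at 37 °C from exponential-phase USA300 LAC. After PBS washes they were exposed to test compound in fresh TSB for 24 h at 37 °C. Following further washes, viable cells were measured by XTT (2 h, 37 °C, A450, blank of medium plus XTT). Results are given as % growth relative to untreated (100%), with water-treated and uninoculated controls; mean ± SD, p < 0.05.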
# [5] = test system: Nafcillin‐resistant S. aureus USA300; test: Antibacterial assay, nafcillin-resistant S. aureus USA300; format: cell-based, Staphylococcus aureus
# Method in brief: (§1)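 Log-phase cultures (OD600 ≈ 0.5) grown in tryptic soy broth were diluted to 0.001 OD and added to serially diluted test compound. Peptide stocks were freshly made in autoclaved water and quantitated by UV. Plates were incubated at 37 °C for 18–20 h and read at 630 nm for growth.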
# S. aureus Newman = test: Antibacterial assay, S. aureus clinical strain Newman; format: cell-based, Staphylococcus aureus; conditions: broth microdilution, TSB
# Method in brief: as §1
# Escherichia coli E423‐17 = test: Broth microdilution MIC, E. coli E423-17; format: cell-based; conditions: TSB, 37 °C, 18–20 h
# Method in brief: as §1
# [6] = test system: Acinetobacter baumannii B28‐16; test: Broth microdilution MIC, A. baumannii B28-16; format: cell-based; conditions: TSB, 37 °C, 18–20 h
# Method in brief: as §1
# S. aureus USA400 = test: Antibacterial assay, S. aureus clinical strain USA400; format: cell-based, Staphylococcus aureus; conditions: broth microdilution, TSB
# Method in brief: as §1
# [7] = test system: Pseudomonas aeruginosa E411‐17; test: Broth microdilution MIC, P. aeruginosa E411-17; format: cell-based; conditions: TSB, 37 °C, 18–20 h
# Method in brief: as §1
# [8] = test system: Staphylococcus epidermidis 1457; test: Broth microdilution MIC, S. epidermidis 1457; format: cell-based; conditions: TSB, 37 °C, 18–20 h
# Method in brief: as §1
# [9] = test system: Klebsiella pneumoniae E406‐17; test: Broth microdilution MIC, K. pneumoniae E406-17; format: cell-based; conditions: TSB, 37 °C, 18–20 h
# Method in brief: as §1
# S. aureus USA200 = test: Antibacterial assay, S. aureus clinical strain USA200; format: cell-based, Staphylococcus aureus; conditions: broth microdilution, TSB
# Method in brief: as §1
# S. aureus Mu50 = test: Antibacterial assay, S. aureus clinical strain Mu50; format: cell-based, Staphylococcus aureus; conditions: broth microdilution, TSB
# Method in brief: as §1
# [10] = test system: Gram‐positive and Gram‐negative bacteria; conditions: G+ = Gram‐positive bacteria; cited from earlier work
# [11] = test system: Gram‐positive pathogens (S. aureus, Enterococcus faecalis, Streptococcus spp., Bacillus anthracis, Clostridioides difficile, Propionibacterium acnes, Mycobacter); conditions: cited from earlier work
# [12] = USA300, pH 5.5, read-out: MIC against S. aureus USA300, pH 5.5
# [13] = USA300, pH 6.8, read-out: MIC against S. aureus USA300, pH 6.8
# [14] = USA300, pH 7.4, read-out: MIC against S. aureus USA300, pH 7.4
# [15] = USA300, pH 8, read-out: MIC against S. aureus USA300, pH 8
# [16] = USA300, read-out: MIC against S. aureus USA300, 100 mM NaCl
compound,measurement,setting,value
"CC(=O)NC[C@H]1CN(c2ccc(N3CCOCC3)c(F)c2)C(=O)O1 [Linezolid, linezolid, reference compound]",Membrane depolarization,[1],neither nafcillin nor linezolid was able to
same,MIC,[2]; [12],4 µM
same,MIC,[2]; [13],4 µM
same,MIC,[2]; [14],4 µM
same,MIC,[2]; [15],4 to 8 µM
same,MIC,[2]; [16],4 µM
same,Reduction of MRSA counts (CFU) in killing kinetics,S. aureus USA300,1 log
same,Membrane permeabilization (propidium iodide fluorescence),[3],neither nafcillin nor linezolid permeabilized the membranes
same,Effect on 24 h preformed biofilms in combination,"[4]; in the presence of 2 μM YZ105, XTT",became more effective
"CCOc1ccc2ccccc2c1C(=O)N[C@@H]1C(=O)N2[C@@H]1SC(C)(C)[C@@H]2C(=O)O [Nafcillin, nafcillin, reference compound]",Membrane depolarization,[1],neither nafcillin nor linezolid was able to
same,MIC,"[5]; Staphylococcus aureus, USA300, read-out: MIC, Nafcillin‐resistant USA300",1020 µM
same,MIC,[2]; [12],0.5 µM
same,MIC,[2]; [13],1 µM
same,MIC,[2]; [14],0.5 to 1 µM
same,MIC,[2]; [15],1 µM
same,MIC,[2]; [16],1 to 2 µM
same,Increase of MIC values by serum,[2]; TSB with human serum compared with normal TSB,4–8 fold
same,Reduction of MRSA counts (CFU) in killing kinetics,S. aureus USA300,barely reduced bacterial burden
same,Membrane permeabilization (propidium iodide fluorescence),[3],neither nafcillin nor linezolid permeabilized the membranes
same,Effect on 24 h preformed biofilms,"[4]; 24 h treatment in TSB, live cells by XTT at 450 nm, relative to untreated (100%)",did not display a clear effect
CC[C@H](C)[C@H](NC(=O)[C@H](CCCNC(=N)N)NC(=O)[C@H](C)NC(=O)[C@@H](NC(=O)[C@H](CO)NC(=O)[C@@H](NC(=O)[C@@H](NC(=O)[C@H](CCC(N)=O)NC(=O)[C@H](CO)NC(=O)[C@@H](NC(=O)[C@@H](N)Cc1ccccc1)[C@@H](C)CC)[C@@H](C)CC)[C@@H](C)CC)[C@@H](C)O)C(N)=O [YZ103],"MIC, S. aureus clinical strain Newman",S. aureus Newman,>32 µM
same,"Antibacterial minimal inhibitory concentration, Escherichia coli E423‐17",Escherichia coli E423‐17,>16 µM
same,"Antibacterial minimal inhibitory concentration, Acinetobacter baumannii B28‐16",[6],>16 µM
same,"MIC, S. aureus clinical strain USA400",S. aureus USA400,>32 µM
same,"Antibacterial minimal inhibitory concentration, Pseudomonas aeruginosa E411‐17",[7],>16 µM
same,"Antibacterial minimal inhibitory concentration, Staphylococcus epidermidis 1457",[8],>16 µM
same,"Antibacterial minimal inhibitory concentration, Klebsiella pneumoniae E406‐17",[9],>16 µM
same,"MIC, S. aureus clinical strain USA200",S. aureus USA200,>32 µM
same,"MIC, S. aureus clinical strain USA300",[2]; TSB,>32 µM
same,"Antibacterial minimal inhibitory concentration, Staphylococcus aureus USA300 LAC",[2]; TSB,>16 µM
same,"MIC, S. aureus clinical strain Mu 50",S. aureus Mu50,>32 µM
CC[C@H](C)[C@H](NC(=O)[C@H](CCCNC(=N)N)NC(=O)[C@H](C)NC(=O)[C@@H](NC(=O)[C@H](CO)NC(=O)[C@@H](NC(=O)[C@@H](NC(=O)[C@H](CCC(N)=O)NC(=O)[C@H](CO)NC(=O)[C@@H](NC(=O)[C@@H](N)Cc1ccccc1)[C@@H](C)CC)[C@@H](C)CC)[C@@H](C)CC)[C@@H](C)O)C(=O)N[C@@H](CC(C)C)C(=O)N[C@@H](CC(C)C)C(N)=O [YZ104],"Antibacterial minimal inhibitory concentration, Escherichia coli E423‐17",Escherichia coli E423‐17,>16 µM
same,"Antibacterial minimal inhibitory concentration, Acinetobacter baumannii B28‐16",[6],>16 µM
same,"Antibacterial minimal inhibitory concentration, Pseudomonas aeruginosa E411‐17",[7],>16 µM
same,"Antibacterial minimal inhibitory concentration, Staphylococcus epidermidis 1457",[8],>16 µM
same,"Antibacterial minimal inhibitory concentration, Klebsiella pneumoniae E406‐17",[9],>16 µM
same,"Antibacterial minimal inhibitory concentration, Staphylococcus aureus USA300 LAC",[2]; TSB,>16 µM
FLSKILSTLRILF-NH2 [YZ107],"Antibacterial minimal inhibitory concentration, Escherichia coli E423‐17",Escherichia coli E423‐17,8 µM
same,"Antibacterial minimal inhibitory concentration, Acinetobacter baumannii B28‐16",[6],4 to 8 µM
same,"Antibacterial minimal inhibitory concentration, Pseudomonas aeruginosa E411‐17",[7],8 to 16 µM
same,"Antibacterial minimal inhibitory concentration, Staphylococcus epidermidis 1457",[8],2 µM
same,"Antibacterial minimal inhibitory concentration, Klebsiella pneumoniae E406‐17",[9],>16 µM
same,"Antibacterial minimal inhibitory concentration, Staphylococcus aureus USA300 LAC",[2]; TSB,2 µM
FLSKILSTLRILL-NH2 [YZ106],"Antibacterial minimal inhibitory concentration, Escherichia coli E423‐17",Escherichia coli E423‐17,8 to 16 µM
same,"Antibacterial minimal inhibitory concentration, Acinetobacter baumannii B28‐16",[6],8 µM
same,"Antibacterial minimal inhibitory concentration, Pseudomonas aeruginosa E411‐17",[7],>16 µM
same,"Antibacterial minimal inhibitory concentration, Staphylococcus epidermidis 1457",[8],1 to 2 µM
same,"Antibacterial minimal inhibitory concentration, Klebsiella pneumoniae E406‐17",[9],>16 µM
same,"Antibacterial minimal inhibitory concentration, Staphylococcus aureus USA300 LAC",[2]; TSB,2 µM
FLSQILSTLRILL-NH2 [YZ105],"MIC, S. aureus clinical strain Newman",S. aureus Newman,2 µM
same,"MIC, Nafcillin‐resistant USA300","[5]; broth microdilution, TSB",2 µM
same,"Antibacterial minimal inhibitory concentration, Escherichia coli E423‐17",Escherichia coli E423‐17,>16 µM
same,"Antibacterial minimal inhibitory concentration, Acinetobacter baumannii B28‐16",[6],>16 µM
same,"MIC, S. aureus clinical strain USA400",S. aureus USA400,1 µM
same,"Antibacterial minimal inhibitory concentration, Pseudomonas aeruginosa E411‐17",[7],>16 µM
same,"Antibacterial minimal inhibitory concentration, Staphylococcus epidermidis 1457",[8],1 µM
same,"Antibacterial minimal inhibitory concentration, Klebsiella pneumoniae E406‐17",[9],>16 µM
same,"MIC, S. aureus clinical strain USA200",S. aureus USA200,1 µM
same,"MIC against S. aureus USA300, pH 5.5",[2]; TSB adjusted to pH 5.5,4–8 μM
same,"MIC against S. aureus USA300, pH 6.8",[2]; TSB adjusted to pH 6.8,2 μM
same,"MIC against S. aureus USA300, pH 8",[2]; TSB adjusted to pH 8.0,<0.5 μM
same,"MIC against S. aureus USA300, 100 mM NaCl",[2]; TSB with 100 mM NaCl added,2 µM
same,"MIC against S. aureus USA300, 1% serum",[2]; TSB with 1% human serum,2 µM
same,"MIC against S. aureus USA300, 5% serum",[2]; TSB with 5% human serum,8 µM
same,"MIC against S. aureus USA300, 10% serum",[2]; TSB with 10% human serum,8 to 16 µM
same,"MIC against S. aureus USA300, pH 7.4","[2]; TSB, pH 7.4 (normal condition)",1–2 μM
same,"MIC, S. aureus clinical strain USA300",[2]; TSB,1 µM
same,"Antibacterial minimal inhibitory concentration, Staphylococcus aureus USA300 LAC",[2]; TSB,1 µM
same,"MIC, S. aureus clinical strain Mu 50",S. aureus Mu50,2 µM
"LL‐37: human cathelicidin LL‐37 (LLGDFFRKSKEKIGKEFKRIVQRIKDFLRNLVPRTES; Antibacterial peptide LL-37; UniProt P49913 134-170, looked up)",Membrane permeabilization (propidium iodide fluorescence),[3],steady increase in fluorescence with time
teixobactin,Activity spectrum,[10],Mainly G+
same,MIC,[11],5 to 250 ng/mL
